According to ChEMBL document CHEMBL4350958, “Rational Design of Short Peptide Variants by Using Kunitzin-RE, an Amphibian-Derived Bioactivity Peptide, for Acquired Potent Broad-Spectrum Antimicrobial and Improved Therapeutic Potential of Commensalism Coinfection of Pathogens” (J Med Chem, 2019):

Experiments:
[1] = tested on: Pseudomonas aeruginosa; test: Antibacterial activity against Pseudomonas aeruginosa ATCC 27853 measured after 24 hrs; type: functional; conditions: ATCC 27853, 24 h
In short: (§1)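 Broth microdilution adapted from NCCLS. Mid-log bacteria were diluted in MHB to a final (0.5–1) × 10^5 CFU mL−1. Peptides were serially diluted in 0.2% BSA and mixed with an equal volume of cells. After 24 h at 37 °C, MIC was read at A492 as the lowest concentration inhibiting 95% of growth. At least three independent experiments, each with three technical replicates.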

[2] = tested on: Escherichia coli; test: Antibacterial activity against Escherichia coli 078 measured after 24 hrs; type: functional; conditions: Escherichia coli, 078, 24 h; in short: as §1
[3] = tested on: Salmonella typhimurium; test: Antibacterial activity against Salmonella typhimurium C7731 measured after 24 hrs; type: functional, Salmonella enterica subsp. enterica serovar Typhimurium; conditions: Salmonella enterica, C7731, 24 h; in short: as §1
[4] = tested on: Staphylococcus aureus; test: Antibacterial activity against Staphylococcus aureus ATCC 25923 measured after 24 hrs; type: functional; conditions: ATCC 25923, 24 h
In short: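 Broth microdilution modified from NCCLS. Mid-log bacteria at (0.5–1) × 10^5 CFU mL−1 in MHB, mixed with peptides serially diluted in 0.2% BSA. Incubated 24 h at 37 °C, read at A492. MIC taken as lowest concentration giving 95% growth inhibition. At least three independent experiments, each with three technical replicates.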

[5] = tested on: Escherichia coli; test: Bactericidal activity against Escherichia coli ATCC 25922 incubated for 24 hrs followed by replating on agar plate and measured after overnight incubation; type: functional; conditions: ATCC 25922, 24 h, read-out: MBC>99.9
In short: (§2)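 After the 24 h, 37 °C MHB microdilution (0.5–1 × 10^5 CFU mL−1 inoculum, peptides diluted in 0.2% BSA), 50 μL from each well was plated on agar and incubated overnight. MBC was taken as the lowest concentration killing >99.9% of cells. Three or more independent experiments, each with triplicate technical replicates.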

[6] = tested on: Escherichia coli; test: Bactericidal activity against Escherichia coli UB1005 incubated for 24 hrs followed by replating on agar plate and measured after overnight incubation; type: functional; conditions: UB1005, 24 h, read-out: MBC>99.9
In short: (§3)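 Mid-log bacteria diluted in MHB to (0.5–1) × 10^5 CFU/mL and mixed 1:1 with peptide serially diluted in 0.2% BSA. After 24 h at 37 °C, 50 μL of each mixture was plated on agar and incubated overnight. MBC taken as the lowest concentration killing >99.9% of cells. At least three independent experiments, each with three technical replicates.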

[7] = tested on: Pseudomonas aeruginosa; test: Bactericidal activity against Pseudomonas aeruginosa ATCC 27853 incubated for 24 hrs followed by replating on agar plate and measured after overnight incubation; type: functional; conditions: ATCC 27853, 24 h, read-out: MBC>99.9; in short: as §3
[8] = tested on: Escherichia coli; test: Bactericidal activity against Escherichia coli 078 incubated for 24 hrs followed by replating on agar plate and measured after overnight incubation; type: functional; conditions: Escherichia coli, 078, 24 h; read-out: MBC>99.9; in short: as §2
[9] = tested on: Candida tropicalis; test: Fungicidal activity against Candida tropicalis cgmcc2.1975 incubated for 48 hrs followed by replating on YM agar plate and measured after 48 hrs; type: functional
In short: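 Yeast diluted in MOPS-buffered RPMI 1640 to (0.5–1) × 10^3 CFU/mL (CLSI M27-A2, modified) and mixed 1:1 with peptide serially diluted in 0.2% BSA. After 48 h at 28 °C, 50 μL per well was plated on YM agar and incubated 48 h at 28 °C. MFC taken as the lowest concentration killing ≥99.9% of cells. Three or more independent experiments, triplicate wells.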

[10] = tested on: Erythrocyte; test: Hemolytic activity in human RBC measured after 1 hr; type: ADME, cell-based
In short: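 Fresh healthy-donor human erythrocytes at ~1% (v/v) in PBS pH 7.4, mixed 1:1 with peptide (1–128 µM), 1 h at 37 °C. After centrifugation at 1000×g, supernatant hemoglobin read at 576 nm. Untreated cells set 0% and 0.1% Triton X-100 set 100%. MHC defined as the concentration giving >10% hemolysis. Three or more independent experiments, triplicates.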

[11] = tested on: Escherichia coli; test: Antibacterial activity against Escherichia coli ATCC 25922 measured after 18 to 24 hrs in presence of KCl; type: functional
[12] = tested on: Escherichia coli; test: Antibacterial activity against Escherichia coli ATCC 25922 measured after 18 to 24 hrs in presence of ZnCl2; type: functional
[13] = tested on: Escherichia coli; test: Antibacterial activity against Escherichia coli ATCC 25922 measured after 18 to 24 hrs in presence of NH4Cl; type: functional
[14] = tested on: Staphylococcus aureus; test: Antibacterial activity against Staphylococcus aureus ATCC 29213 measured after 18 to 24 hrs in presence of ZnCl2; type: functional
In short: (§4)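 MIC broth microdilution (MHB, 0.2% BSA peptide diluent, A492, 95% inhibition) run in the presence of physiological salts at final concentrations of 6 μM NH4Cl or 8 μM ZnCl2. Three independent assays, each with three technical replicates.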

[15] = tested on: Staphylococcus aureus; test: Antibacterial activity against Staphylococcus aureus ATCC 29213 measured after 18 to 24 hrs in presence of FeCl3; type: functional
[16] = tested on: Staphylococcus aureus; test: Antibacterial activity against Staphylococcus aureus ATCC 29213 measured after 18 to 24 hrs in presence of NH4Cl; type: functional; in short: as §4
[17] = tested on: Candida albicans; test: Antifungal activity against Candida albicans cgmcc2.2086 measured after 48 hrs in presence of NaCl by broth microdilution method; type: functional; conditions: cgmcc2.2086, 48 h
[18] = tested on: Candida albicans; test: Antifungal activity against Candida albicans cgmcc2.2086 measured after 48 hrs in presence of KCl by broth microdilution method; type: functional; conditions: cgmcc2.2086, 48 h
[19] = tested on: Candida albicans; test: Antifungal activity against Candida albicans cgmcc2.2086 measured after 48 hrs in presence of CaCl by broth microdilution method; type: functional; conditions: cgmcc2.2086, 48 h
[20] = tested on: Candida albicans; test: Antifungal activity against Candida albicans cgmcc2.2086 measured after 48 hrs in presence of FeCl by broth microdilution method; type: functional; conditions: cgmcc2.2086, 48 h
[21] = tested on: Candida albicans; test: Antifungal activity against Candida albicans cgmcc2.2086 measured after 48 hrs in presence of NH4Cl by broth microdilution method; type: functional; conditions: cgmcc2.2086, 48 h
[22] = Therapeutic index, ratio of MHC10 for hemolytic activity in human RBC to MIC95 against Candida albicans cgmcc2.2086; type: toxicity; conditions: human red blood cells (erythrocytes), read-out: TI
In short: (§5)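 Therapeutic index = MHC divided by MIC. MHC is the lowest concentration giving >10% lysis of human RBC (1 h, 37 °C, 1-128 µM, A576). MIC is 95% growth inhibition by broth microdilution: bacteria in MHB 24 h at 37 °C; Candida in MOPS-buffered RPMI 1640 at (0.5–1) × 10^3 CFU mL−1, 48 h at 28 °C.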

[23] = Therapeutic index, ratio of MHC10 for hemolytic activity in human RBC to MIC95 against Candida parapsilosis cgmcc2.3989; type: toxicity; conditions: human red blood cells (erythrocytes), read-out: TI; in short: as §5
[24] = Conformational stability in pH 7.4 sodium phosphate buffer assessed as absorption spectra at minimum dichroic band at 35 uM by CD spectra analysis; type: physicochemical; conditions: pH 7.4, 35 µM
In short: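 CD spectra from 190 to 250 nm of peptide at 35 μM in 10 mM PBS, 30 mM SDS micelles or 50% TFE, recorded in a 1.0-mm quartz cell. Ellipticity was converted to mean residue ellipticity. Three independent scans, each averaged over more than 3 runs.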

Row | Substance | MIC95 [1] [µM] | MIC95 [2] [µM] | MIC95 [3] [µM] | MIC95 [4] [µM] | MBC [5] [µM] | MBC [6] [µM] | MBC [7] [µM] | MBC [8] [µM] | MFC<=99.9 [9] [µM] | MHC10 [10] [µM] | MIC95 [11] [µM] | MIC95 [12] [µM] | MIC95 [13] [µM] | MIC95 [14] [µM] | MIC95 [15] [µM] | MIC95 [16] [µM] | MIC95 [17] [µM] | MIC95 [18] [µM] | MIC95 [19] [µM] | MIC95 [20] [µM] | further results
1 | H-AARRILRWIFR-NH2 | 8 | 4 | 4 | 8 | 4 | 4 | 16 | 4 | 4 | > 128 | 8 | 8 | 4 | 4 | 4 | 8 | 32 | 16 | 128 | 8 | MIC95 [21]: 8 µM; selectivity ratio [22]: 40.3; selectivity ratio [23]: 40.3; Wavelength of minimum CD band [24]: 200 nm
2 | H-AARIILRGRFR-NH2 | 16 | 4 | 8 | 16 | 8 | 8 | 32 | 8 | 32 | > 128 | 8 | 4 | 8 | 8 | 8 | 16 | > 128 | 128 | > 128 | 128 | MIC95 [21]: > 128 µM; selectivity ratio [22]: 5.04; selectivity ratio [23]: 5.04; Wavelength of minimum CD band [24]: 200 nm
3 | H-AARIILRLRFR-NH2 | 8 | 4 | 4 | 2 | 8 | 8 | 32 | 8 | 4 | > 128 | 8 | 4 | 4 | 2 | 4 | 2 | 32 | 8 | 32 | 8 | MIC95 [21]: 8 µM; selectivity ratio [22]: 50.8; selectivity ratio [23]: 50.8; Wavelength of minimum CD band [24]: 200 nm
4 | H-AARIILRARFR-NH2 | 16 | 4 | 4 | 4 | 4 | 4 | 32 | 4 | 4 | > 128 | 8 | 4 | 2 | 4 | 4 | 4 | 64 | 16 | 64 | 16 | MIC95 [21]: 16 µM; selectivity ratio [22]: 25.4; selectivity ratio [23]: 25.4; Wavelength of minimum CD band [24]: 200 nm
5 | H-AARIILRYRFR-NH2 | 16 | 4 | 4 | 8 | 16 | 8 | 64 | 4 | 32 | > 128 | 32 | 8 | 8 | 2 | 4 | 4 | 128 | 64 | 128 | 64 | MIC95 [21]: 64 µM; selectivity ratio [22]: 8; selectivity ratio [23]: 8; Wavelength of minimum CD band [24]: 200 nm
6 | H-AARIILRWRFR-NH2 | 4 | 2 | 4 | 2 | 4 | 4 | 4 | 2 | 4 | > 128 | 2 | 4 | 4 | 1 | 1 | 2 | 16 | 8 | 32 | 8 | MIC95 [21]: 8 µM; selectivity ratio [22]: 50.8; selectivity ratio [23]: 50.8; Wavelength of minimum CD band [24]: 200 nm
